{
  "source": "PubChem BioAssay AID602300",
  "about": "(The Scripps Research Institute Molecular Screening Center, 2012)",
  "note": "The source made the active and inactive calls.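 The calls were made as follows: active = inhibition of at least 50%; inactive = inhibition below 50%.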",
  "data": [
    {"biological_target": "Diacylglycerol lipase-beta (Mus musculus) (UniProt Q91WC9)", "sequence (Q91WC9 whole entry, looked up)": "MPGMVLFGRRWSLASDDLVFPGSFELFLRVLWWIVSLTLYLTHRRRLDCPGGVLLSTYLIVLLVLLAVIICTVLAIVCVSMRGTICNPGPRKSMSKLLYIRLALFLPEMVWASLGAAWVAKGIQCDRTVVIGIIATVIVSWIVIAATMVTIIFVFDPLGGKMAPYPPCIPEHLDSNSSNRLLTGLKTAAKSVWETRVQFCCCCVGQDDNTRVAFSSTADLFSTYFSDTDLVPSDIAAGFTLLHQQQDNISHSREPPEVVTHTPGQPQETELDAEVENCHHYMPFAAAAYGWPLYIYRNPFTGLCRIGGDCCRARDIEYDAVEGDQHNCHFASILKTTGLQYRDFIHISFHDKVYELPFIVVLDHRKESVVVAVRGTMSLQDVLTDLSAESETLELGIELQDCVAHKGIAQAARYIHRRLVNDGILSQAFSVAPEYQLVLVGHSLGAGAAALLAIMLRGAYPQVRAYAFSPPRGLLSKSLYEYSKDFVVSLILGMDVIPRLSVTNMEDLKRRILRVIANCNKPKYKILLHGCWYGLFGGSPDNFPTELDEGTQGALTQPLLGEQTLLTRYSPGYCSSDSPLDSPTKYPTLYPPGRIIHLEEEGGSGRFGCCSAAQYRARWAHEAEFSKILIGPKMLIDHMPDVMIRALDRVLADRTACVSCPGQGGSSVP", "assay": "blocking of probe labeling on DAGLb – biochemical, gel-based fluorescence, overexpressed mouse, set 3, late-stage follow-up (AID 602300)", "conditions": "HEK293T membrane mDAGLb, gel ABPP fluorescence; at 1 µM; stronger effect = higher value", "method_in_brief": "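Material: Mouse DAGLb overexpressed in transiently transfected HEK293T cell membrane proteome | Quantity: 0.3 mg/mL membrane protein | Medium: Dulbecco's PBS (DPBS) | Schedule: 30 min compound plus 30 min probe, 37 °C | Technique: SDS-PAGE with in-gel fluorescence scan, band integrated optical density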", "values": [
      {"compound": "O=C(O)c1cccc(-c2ccc(-c3cn(C(=O)N4CCCCC4CCc4ccccc4)nn3)cc2)c1", "note": "(configuration not stated)", "inhibition": "4% (inactive)"},
      {"compound": "NC(=O)c1ccc(-c2ccc(-c3cn(C(=O)N4CCCCC4c4ccccc4)nn3)cc2)cc1", "note": "(configuration not stated)", "inhibition": "0% (inactive)"},
      {"compound": "O=C(c1ccc(-c2ccc(-c3cn(C(=O)N4CCCCC4Cc4ccccc4)nn3)cc2)cc1)N1CCCCC1", "note": "(configuration not stated)", "inhibition": "39% (inactive)"},
      {"compound": "O=C(O)c1cccc(-c2ccc(-c3cn(C(=O)N4CCCCC4c4ccccc4)nn3)cc2)c1", "note": "(configuration not stated)", "inhibition": "6% (inactive)"},
      {"compound": "O=C(N1CCCCC1c1ccccc1)n1cc(-c2ccc(-c3ccccc3CO)cc2)nn1", "note": "(configuration not stated)", "inhibition": "0% (inactive)"},
      {"compound": "O=C(c1ccc(-c2ccc(-c3cn(C(=O)N4CCCCC4c4ccccc4)nn3)cc2)cc1)N1CCCCC1", "note": "(configuration not stated)", "inhibition": "0% (inactive)"},
      {"compound": "O=C(N1CCCCC1c1ccccc1)n1cc(-c2ccc(-c3ccc(CO)cc3)cc2)nn1", "note": "(configuration not stated)", "inhibition": "0% (inactive)"},
      {"compound": "O=C(O)c1ccc(-c2ccc(-c3cn(C(=O)N4CCCCC4CCc4ccccc4)nn3)cc2)cc1", "note": "(configuration not stated)", "inhibition": "1% (inactive)"},
      {"compound": "O=C(O)c1cccc(-c2ccc(-c3cn(C(=O)N4CCCCC4Cc4ccccc4)nn3)cc2)c1", "note": "(configuration not stated)", "inhibition": "50%"},
      {"compound": "O=C(N1CCCCC1c1ccccc1)n1cc(-c2ccc(-c3cccc(CO)c3)cc2)nn1", "note": "(configuration not stated)", "inhibition": "0% (inactive)"},
      {"compound": "O=C(N1CCCCC1Cc1ccccc1)n1cc(-c2ccc(-c3cccc(CO)c3)cc2)nn1", "note": "(configuration not stated)", "inhibition": "84%"},
      {"compound": "O=C(c1cccc(-c2ccc(-c3cn(C(=O)N4CCCCC4c4ccccc4)nn3)cc2)c1)N1CCCCC1", "note": "(configuration not stated)", "inhibition": "0% (inactive)"}
    ]}
  ]
}
